GRIN3A LBD mod – binders of NR3A ligand-binding domain, primary screen, biophysical, differential scanning fluorimetry, uHTS; Glutamate receptor ionotropic, NMDA 3A (GRIN3A) ligand-binding domain; NR3A LBD differential scanning fluorimetry, Tm shift; 0% = protein alone, 100% = glycine-bound protein; Tm shift relative to glycine control, % at 25 µM; 340,000 tested, 2.5% active; AID 1259313, 2017;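 active means melting temperature shift of at least 10% of the positive control shift, at one fixed dose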
SENP1 inh – human SENP1 catalytic domain inhibitors, primary screen, biochemical, FRET, uHTS; Sentrin-specific protease 1 (Homo sapiens), Q9P0U3; 360,000 tested, 0.21% active; inhibition, % at 10 µM; recombinant SENP1 catalytic domain, CyPet-SUMO1-YPet FRET cleavage;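 active means inhibition at least 30% at 10 µM, raw YFP signal under a set limit, fluorescence ratio 0.5 to 1.5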;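 further: 0% = enzyme with DMSO and 100% = no enzyme wells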
Target sequence (Q9P0U3 419-644 limits assumed): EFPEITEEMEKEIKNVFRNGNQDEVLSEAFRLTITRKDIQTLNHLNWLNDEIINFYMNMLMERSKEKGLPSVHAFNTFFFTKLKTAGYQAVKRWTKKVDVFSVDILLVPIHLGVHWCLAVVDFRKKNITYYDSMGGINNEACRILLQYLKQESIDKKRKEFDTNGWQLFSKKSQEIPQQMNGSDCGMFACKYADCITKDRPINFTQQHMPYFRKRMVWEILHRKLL
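Material: hSENP1 catalytic domain, recombinant; medium: Tris pH 8 with BME, BSA, NP40 and catalase; compound: single concentration of 10 µM compound, 0.5% DMSO final; technique: FRET read of cyan and yellow fluorescence; timing: 50 min enzyme reaction, room temperature, light-protected; reagent: SFCypet-SUMO1-SFYpet substrate at 25 nM; control set: no-enzyme low, enzyme-DMSO high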
ATG4B inhibitor – ATG4B protease inhibitors, primary screen, biochemical, fluorescence, uHTS; inhibition, % at 8.33 µM; ATG4B cleavage of LC3-PLA2, NBD-HPC fluorescence, 1 h; Cysteine protease ATG4B (Homo sapiens), Q9Y4P1; 340,000 tested, 0.51% active; in the data active means inhibition above about 40%
UCH37 DUB inh – inhibitors of human UCH37 deubiquitinase, primary screen, biochemical, Ub-AMC cleavage, fluorescence; inhibition, % (concentration not given with the values); purified proteasome/UCH37; 330,000 tested, 0.33% active; Ubiquitin carboxyl-terminal hydrolase isozyme L5 (Homo sapiens), Q9Y5K5;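 active means mean inhibition over replicate wells above about 20%, limit read from the data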;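 further: 0% = compound-free wells with enzyme and 100% = wells lacking proteasome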
Target sequence (Q9Y5K5 whole entry, looked up): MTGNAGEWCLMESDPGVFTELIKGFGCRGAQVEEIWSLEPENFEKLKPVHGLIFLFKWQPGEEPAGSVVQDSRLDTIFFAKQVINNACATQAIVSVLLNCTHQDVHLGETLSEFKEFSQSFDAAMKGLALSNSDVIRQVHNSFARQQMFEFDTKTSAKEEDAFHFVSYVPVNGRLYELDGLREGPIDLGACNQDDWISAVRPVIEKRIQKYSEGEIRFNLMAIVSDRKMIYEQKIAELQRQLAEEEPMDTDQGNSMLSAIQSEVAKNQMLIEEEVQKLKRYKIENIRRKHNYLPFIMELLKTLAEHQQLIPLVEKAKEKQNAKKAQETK
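system = Proteasome-associated human UCH37 deubiquitinase | amount = 0.15 nM proteasome as dispensed | medium = pH 7.4 Tris-HCl (50 mM) with ovalbumin, ATP-MgCl2, DTT | incubation = 30 min preincubation with enzyme, 25 min cleavage at room temperature | detection = AMC fluorescence 355/460 nm | read-out basis = percent inhibition | controls = no-proteasome and no-compound wells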
NadD block – inhibitors of S. aureus NadD, primary screen, biochemical, colorimetric, uHTS. 360,000 tested, 0.78% active. AID 602399, 2012. purified NadD enzyme, colorimetric absorbance read-out. inhibition, % at 20 µM. Nicotinate-nucleotide adenylyltransferase NadD (Staphylococcus aureus N315); in the data active means inhibition above about 26%
NadD conf – inhibitors of S. aureus NadD, confirmation, biochemical, colorimetric, single concentration. 2,000 tested, 13% active. shares compounds with NadD block. inhibition, % at 20 µM. purified S. aureus NadD, colorimetric enzyme assay; in the data active means inhibition mostly above about 42%, no sharp cut-off; inactive means mostly below about 42%
Active calls of the source: *; · = no result shown. Sampled rows, rich in hits. Any-hit rate of the full collection: about 3.6%.

SMILES	GRIN3A LBD mod	SENP1 inh	ATG4B inhibitor	UCH37 DUB inh	NadD block	NadD conf
COc1ccc(C(=O)NC(C)CCc2ccccc2)cc1[N+](=O)[O-] (configuration not stated)	2	1	-7	0	-11	·
O=C(COC(=O)c1n[nH]c2ccccc12)Nc1ccccc1F	1	-5	3	0	-3	·
CC(C=NNC(=O)c1nnn(-c2nonc2N)c1CN1CCCCC1)c1ccccc1 (configuration not stated)	·	·	·	6	·	·
Cc1nn(-c2ccccc2)c(C)c1C=Nn1c(-c2ccc(C(C)(C)C)cc2)n[nH]c1=S	·	·	·	8	·	·
NC(=O)[C@@H]1CC2(CC(c3cccc(NC(=O)CC(c4ccccc4)c4ccccc4)c3)=NO2)CN1C(=O)COc1ccc(Cl)cc1 (some centres not stated)	9	-2	-16	0	39*	27
CCOc1ccc(C2C(C(=O)Nc3ccccc3)=C(C)N=c3s/c(=C/c4cccc(OCC(=O)O)c4)c(=O)n32)cc1 (configuration not stated)	-8	16	25	·	33*	44
C(=C\c1ccco1)/c1ccc2ccccc2n1	-5	-33	8	-96	44*	11
O=C(Nc1ccc([N+](=O)[O-])cc1Cl)c1cccc([N+](=O)[O-])c1	·	2	·	·	-3	·
Cc1cc(O)c(-c2cc(C(=O)Nc3sc4c(c3C(=O)NCc3ccco3)CCC4)[nH]n2)cc1C	7	-41	5	-85	36*	-1
CC1CN(c2ccc([N+](=O)[O-])cc2Cl)CCN1S(C)(=O)=O (configuration not stated)	1	3	-1	8	-5	·
CCCn1c(C)nc2c(c1=O)c1nc3ccccc3nc1n2CCC1=CCCCC1	2	-30	-17	-121	3	·
Cc1ccc(C(=O)c2oc3ccccc3c2NC(=O)c2cc(-c3cc(C)ccc3O)n[nH]2)cc1	22*	-6	-5	-13	39*	32
CCOc1ccc(CCN2C(=O)C(=O)N([C@@H](CC(C)C)CN3CCC[C@@H]3CN3C(=O)C(=O)NC[C@@H]3Cc3ccccc3)C[C@@H]2Cc2ccc(O)cc2)cc1	-4	1	·	·	21	·
Cc1ccc(NC(=O)C2(c3ccccc3)CCCC2)nc1	2	3	-10	3	32*	2
CC(=NNC(=O)CN1CCN(Cc2ccccc2)CC1)c1ccc([N+](=O)[O-])cc1	·	·	·	5	·	·
O=C(COc1cccc(Cl)c1)Nc1nc(-c2ccc(S(=O)(=O)N3CCOCC3)cc2)cs1	-6	2	-23	2	32*	7
Cc1nc(SCc2nc3ccc([N+](=O)[O-])cc3[nH]2)c2oc3ccccc3c2n1	-2	-2	-17	2	33*	3
COc1ccc(CC(=O)NN=C(C)CC(=O)N(C)c2ccccc2)cc1	·	·	·	8	·	·
O=C(Nc1cccc(-c2csc(Nc3cccc(C(F)(F)F)c3)n2)c1)c1cc([N+](=O)[O-])cc(C(F)(F)F)c1	2	2	-11	-1	37*	1
CC1=NN(c2ccccc2)C(=O)/C1=C/c1ccc(Cl)cc1	3	1	2	5	18	·
CCCCNC(=O)N(O)C1N(N=Cc2cccs2)C(=S)SC1(C)C (configuration not stated)	·	·	·	10	·	·
O=C(Nc1ccc2c(c1)OCCO2)C(=O)c1c[nH]c2ccccc12	-24	3	-3	3	-10	·
COc1ccc(C=NNC(=O)CC(=O)NCCc2ccccc2)cc1OC	·	·	·	4	·	·
O=C(OCC(=O)c1ccc(Cl)cc1Cl)c1ccc2c(c1)C(=O)N(c1cccc3ncccc13)C2=O	-3	2	-1	2	43*	7
O=C(NN=C/C=C/c1ccc([N+](=O)[O-])cc1)C1COc2ccccc2O1 (configuration not stated)	·	·	·	11	·	·
SMILES	GRIN3A LBD mod	SENP1 inh	ATG4B inhibitor	UCH37 DUB inh	NadD block	NadD conf
CC(C)Nc1nc(NCCN2CCCC2)c2sc(-c3ccccc3)cc2n1	·	-22	·	·	34*	-21
Cc1ccccc1C(=O)N=c1ccn(-c2nc3ccccc3nc2NS(=O)(=O)c2ccc(F)cc2)cc1	-6	4	-17	0	30*	56*
O=C(Cn1c2ccccc2c(=O)c2ccccc21)N/N=C/c1cc([N+](=O)[O-])ccc1N1CCCCCC1	-7	-27	7	·	50*	3
CC1(C)N=C(C=NO)CN1O	·	·	·	2	·	·
O=C(CSC(=S)N1CCN(c2ccccc2)CC1)Nc1nc(-c2ccccc2)c(-c2ccccc2)o1	-3	-2	-6	2	35*	2
O=C1NC(Cc2ccc(O)cc2)c2nc3ccc(Br)cc3c(=O)n2-c2cc3ccccc3cc21 (configuration not stated)	·	-2	·	·	31*	4
Oc1ccccc1C=NNc1ncc(Br)cn1	·	·	·	1	·	·
C/C(=N\NC(=S)Nc1ccc(C)cc1)c1cccc(N)c1	0	0	-9	·	27*	17
COCCCNC(=O)C(=O)NN=Cc1cc2c(cc1Br)OCO2	·	·	·	10	·	·
NC(=S)N/N=C/c1ccc(-c2cc(Cl)cc(Cl)c2)o1	0	11	-3	·	38*	17
O=C(COC(=O)c1c2c(nc3ccccc13)/C(=C/c1ccco1)CC2)NC1CCCC1	-5	-27	0	-74	52*	64*
O=c1[nH]c(C2CCN(S(=O)(=O)c3ccc(F)cc3)CC2)nc2c1nnn2Cc1ccc2c(c1)OCCO2	-4	1	-8	6	30*	32
O=c1cc(-c2ccc(O)cc2)oc2c1ccc1ccccc12	0	10	-53	9	2	·
COc1ccc(-c2cc(-c3ccc(OC)cc3)[nH]n2)cc1	10	0	-40	2	6	·
C/C(=N\NC(=O)c1cccc(Cl)c1)c1cccc(NC(=O)c2ccco2)c1	2	1	-3	·	-1	·
CCOC(=O)c1sc2nc3c(SCCC#N)cc(C(=O)c4cc(F)ccc4O)cn3c(=O)c2c1C	6	-29	-1	-4	33*	-8

Screens from PubChem BioAssay.
